CXCR6 block: inhibitors of human CXCR6 receptor; 360,000 compounds, 0.36% hits; AID 602244; inhibition, % at 20 µM; CHO-K1 PathHunter CXCR6 beta-arrestin, luminescence; in the data active = inhibition above about 34%, passing the limit was not always enough;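 also: antagonist mode with CXCL16 agonist at 10 nM final; 0% = 10 nM CXCL16 with DMSO and 100% = unstimulated wells without agonist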
Target sequence (O00574 whole entry, looked up): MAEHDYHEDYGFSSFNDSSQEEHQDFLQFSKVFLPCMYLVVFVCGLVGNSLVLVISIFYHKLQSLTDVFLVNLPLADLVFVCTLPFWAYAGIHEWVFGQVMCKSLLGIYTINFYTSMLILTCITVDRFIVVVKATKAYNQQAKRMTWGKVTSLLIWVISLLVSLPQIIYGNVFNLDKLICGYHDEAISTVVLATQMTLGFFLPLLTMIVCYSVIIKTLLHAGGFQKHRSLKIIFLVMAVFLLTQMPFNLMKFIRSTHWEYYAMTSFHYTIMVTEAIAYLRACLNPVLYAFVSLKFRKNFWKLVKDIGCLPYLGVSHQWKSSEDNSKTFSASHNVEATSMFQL
EBI2 antag: blocks human EBI2 receptor beta-arrestin signaling; P32249; EBI2 beta-arrestin recruitment, luminescence, 7a,25-OHC stimulated; inhibition, % at 5 µM; 360,000 compounds, 0.81% hits; AID 651636; in the data active = inhibition above about 38%;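 also: enzyme fragment complementation signal reports receptor beta-arrestin coupling in cells; 0% = agonist plus DMSO wells and 100% = wells without agonist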
APJ ag: activates the human apelin receptor APJ; CHO-K1 APJ PathHunter beta-arrestin, luminescence; 0% DMSO wells, 100% apelin; 330,000 compounds, 0.11% hits; P35414; activation, % at 20 µM;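 active = activation more than six SD over the plate average, tested at 20 µM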;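 also: 0% = DMSO alone and 100% = apelin-13 at 10 nM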
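system = engineered CHO-K1 APJ arrestin reporter cells | input = 1000 cells per well | timing = overnight seeding, 90 min compound at 25 °C, 1 h detection | measured by = enzyme-fragment complementation luminescence | read-out = beta-arrestin recruitment to APJ as agonist activity, luminescent signal | control set = negative DMSO alone, positive Apelin-13 at 10 nM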
APJ antag: blocks the human apelin receptor APJ. CHO-K1 APJ beta-arrestin complementation, luminescence. AID 2521. inhibition, % at 20 µM. P35414. 330,000 compounds, 0.32% hits;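 active = inhibition above about 40% at 20 µM, limit read from the data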;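 also: cells challenged with 10 nM apelin-13 agonist together with compound; plate controls were apelin-13 plus DMSO wells for no effect and DMSO wells lacking apelin-13 for full effect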
CCR6 antagonist: CCR6 (human) receptor antagonism. inhibition, % at 20 µM. AID 493098. P51684. 340,000 compounds, 0.49% hits. CHO-K1 CCR6 PathHunter beta-arrestin, luminescence, CCL20-stimulated;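 active = compounds whose inhibition of the agonist-driven luminescence signal at 20 µM reaches about 50%, limit read from the data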;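 also: cells stimulated with CCL20 at 14 nM final; plate controls were DMSO with CCL20 for no effect and DMSO without agonist for full effect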
APJ ag conf: APJ receptor agonism confirmation. shares compounds with APJ ag. 310 compounds, 10% hits. CHO-K1 APJ PathHunter beta-arrestin, luminescence. activation, % at 20 µM;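 active = activation above 40%, taking the highest of four retests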;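 also: plate controls were DMSO wells for no effect and apelin-13 at 10 nM for full effect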
* marks the source's active call; other numbers are inactive results; . = no result given. The list is not random: actives were taken first. Their share in the collection is about 1.5%.

SMILES | CXCR6 block | EBI2 antag | APJ ag | APJ antag | CCR6 antagonist | APJ ag conf
CN(C)CCCN(C(=O)c1ccc(S(=O)(=O)N2CCc3ccccc3C2)cc1)c1nc2ccc(F)cc2s1 | -9 | 14 | 47* | 2 | 6 | 22
COC(=O)[C@]1(Cc2ccccc2)N[C@H](CN(C)C(=O)Nc2ccc(OC)cc2)[C@@H]2C(=O)N(Cc3ccccc3)C(=O)[C@@H]21 | 3 | 1 | 12* | -7 | 1 | -3
CN1N=C(c2ccc(Cl)cc2)CC(c2ccc(Cl)cc2)C1=O (stereo unspecified) | -3 | 41 | 0 | -2 | 17 | .
COc1cc(/C=C(/C#N)c2nc3ccccc3[nH]2)ccc1OCC(=O)Nc1ccccc1C(C)C | 6 | -5 | 29* | -18 | 7 | 14
CN(C)c1ccc(N=Nc2ccc(S(N)(=O)=O)cc2)cc1 | 20 | 10 | -8 | 24 | 29 | .
CCc1nc2c(OCc3ccc(Cl)cc3Cl)cccn2c1N(C)C(=O)CC(C)C | 20 | 40 | . | . | . | .
COc1ccc(-c2ccc(C(=O)Nc3ccc(NC(C)=O)cc3)c3occc23)c(C)c1 | -3 | -40 | . | . | . | .
CC1(c2nnc(-c3ccc(Cl)cc3)o2)CC(c2ccncc2)=NO1 (stereo unspecified) | 2 | -9 | -1 | 12 | -1 | .
COc1ccc(CNC(=O)CCS(=O)(=O)c2ccc3nc(C)sc3c2)cc1 | -2 | 2 | . | . | . | .
Nc1ncc(-c2ccccc2)c(-c2ccc(OCc3ccccc3)cc2O)n1 | 2 | 20 | -1 | -12 | 3 | .
COc1ccc(C(=O)C2CCN(C(=S)NCCc3ccccc3)CC2)cc1 | -4 | 3 | 1 | 3 | 4 | .
O=C(Nc1ccc(Cl)c([N+](=O)[O-])c1)ONC1=NCCCCC1 | -9 | -11 | 16* | -60 | -15 | 18
COc1ccccc1N1C(=O)C2CC(C)=C(C)CC2C1=O (stereo unspecified) | -6 | -5 | 0 | 18 | 3 | .
O=C1C=C(c2ccc(Cl)nc2)C[C@@H](c2ccc3c(c2)OCO3)C1 | 2 | 8 | -3 | 4 | 6 | .
Cc1cccc(C)c1NC(=O)C(c1cccc2ccccc12)n1c(=O)c(-c2cc3ccccc3[nH]2)nc2ccccc21 (stereo unspecified) | . | 5 | . | . | . | .
Cc1ccc(C(=O)NCCc2ccc(S(=O)(=O)N3CCCC3)cc2)cc1 | -7 | 6 | -1 | -13 | 5 | .
CCOC(=O)C1=NNC(C(=O)O)C1c1ccccc1 (stereo unspecified) | -3 | 1 | . | . | 1 | .
COc1ccc(/C=N/N(C(C)=O)c2nc(-c3ccc(C)cc3)cs2)cc1 | 2 | -4 | 50* | -35 | 9 | 14
Cn1ncc2c(O/N=C(\N)c3ccc(C(C)(C)C)cc3)ncnc21 | -34 | 2 | 27* | -65 | -32 | 62*
CN(C)S(=O)(=O)c1ccc(-c2csc(N/N=C/c3ccco3)n2)cc1 | -2 | -44 | 24* | -40 | -14 | 44*
Nc1nc(CN2CCN(c3ccccn3)CC2)nc(Nc2ccc(Cl)cc2)n1 | -2 | -4 | 4 | -25 | -4 | .
COc1cc(C(=O)c2nccc3cc(OC)c(OC)cc23)c([N+](=O)[O-])cc1OC | -2 | -23 | 14* | -11 | -4 | 4
COc1ccccc1N=c1c2c([N+](=O)[O-])cc([N+](=O)[O-])cc2n(O)n1-c1ccccc1OC | . | . | 15* | -22 | . | 17
Cc1ccc(S(=O)(=O)N2C(=O)CCC2C(=O)O/N=C(\N)c2ccc([N+](=O)[O-])cc2)cc1 (stereo unspecified) | -17 | -18 | 36* | -134 | -26 | 20
CC(=O)c1ccc(OCCCC(=O)OCC(=O)Nc2ccc3[nH]c(=O)[nH]c3c2)cc1 | 0 | -14 | 0 | 6 | 3 | .
SMILES | CXCR6 block | EBI2 antag | APJ ag | APJ antag | CCR6 antagonist | APJ ag conf
CCN(CC(=O)N1CCCC1)S(=O)(=O)c1cc(C)ccc1OC | 4 | 6 | 30* | 9 | 16 | 7
COc1cccc(OCC(=O)NNC(=O)C(=O)Nc2cccc(C)c2)c1 | -2 | -6 | -5 | 5 | 14 | .
CCN(CC(=O)Nc1ccc(NC(C)=O)cc1)C(=O)c1oc2c(ccc3ccccc32)c1C | -14 | -11 | 22* | -15 | -19 | 11
Cc1ccc(C(=O)OCC(=O)c2c[nH]c3ccccc23)cc1S(=O)(=O)N1CCOCC1 | 3 | -5 | 5 | -21 | -1 | .
Cc1ccc(NC(=O)Cn2sc3nc(C)cc(C)c3c2=O)c(Cl)c1 | 8 | 7 | 0 | -14 | 12 | .
COc1ccc(-c2nn(-c3ccccc3)cc2/C=N/N2C(=O)CSC2=S)cc1 | -12 | -10 | 18* | -62 | -9 | 22
